Measured values: ChEMBL document CHEMBL1133013, “Structure-activity relationships and pharmacokinetic analysis for a series of potent, systemically available biphenylsulfonamide matrix metalloproteinase inhibitors” (J Med Chem, 2000)

How the values were obtained:
[1] = target: T1, Matrilysin (Homo sapiens, UniProt P09237); assay: In vitro inhibition of matrix metalloprotease-7 (MMP-7)
T1 sequence (P09237 whole entry): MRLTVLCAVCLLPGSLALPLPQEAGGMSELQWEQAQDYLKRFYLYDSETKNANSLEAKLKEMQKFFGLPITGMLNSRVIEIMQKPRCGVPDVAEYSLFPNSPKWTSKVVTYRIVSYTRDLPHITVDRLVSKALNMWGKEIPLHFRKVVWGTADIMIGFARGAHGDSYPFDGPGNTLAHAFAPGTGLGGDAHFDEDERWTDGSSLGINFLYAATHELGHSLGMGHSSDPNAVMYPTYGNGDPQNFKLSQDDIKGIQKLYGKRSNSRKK

[2] = target: T2, Interstitial collagenase (Homo sapiens, UniProt P03956); assay: In vitro inhibition of human recombinant matrix metalloprotease-1 (MMP-1)
T2 sequence (P03956 whole entry): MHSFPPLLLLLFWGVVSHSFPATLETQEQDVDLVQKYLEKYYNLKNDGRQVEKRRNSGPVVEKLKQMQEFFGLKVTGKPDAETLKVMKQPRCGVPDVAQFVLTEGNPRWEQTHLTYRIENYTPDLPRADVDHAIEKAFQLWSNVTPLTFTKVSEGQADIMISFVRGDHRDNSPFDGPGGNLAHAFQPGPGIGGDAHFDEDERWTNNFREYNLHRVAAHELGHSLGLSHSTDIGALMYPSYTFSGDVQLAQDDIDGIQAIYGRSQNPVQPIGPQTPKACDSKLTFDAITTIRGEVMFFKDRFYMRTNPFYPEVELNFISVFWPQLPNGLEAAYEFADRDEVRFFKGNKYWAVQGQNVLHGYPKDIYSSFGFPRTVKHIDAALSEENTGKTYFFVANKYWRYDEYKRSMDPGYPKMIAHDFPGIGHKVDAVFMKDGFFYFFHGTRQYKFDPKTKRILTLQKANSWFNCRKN

[3] = target: Stromelysin-1 (Homo sapiens, UniProt P08254); assay: In vitro inhibition of recombinant human matrix metalloprotease-3 (MMP-3)
Chain of Stromelysin-1 (P08254 whole entry): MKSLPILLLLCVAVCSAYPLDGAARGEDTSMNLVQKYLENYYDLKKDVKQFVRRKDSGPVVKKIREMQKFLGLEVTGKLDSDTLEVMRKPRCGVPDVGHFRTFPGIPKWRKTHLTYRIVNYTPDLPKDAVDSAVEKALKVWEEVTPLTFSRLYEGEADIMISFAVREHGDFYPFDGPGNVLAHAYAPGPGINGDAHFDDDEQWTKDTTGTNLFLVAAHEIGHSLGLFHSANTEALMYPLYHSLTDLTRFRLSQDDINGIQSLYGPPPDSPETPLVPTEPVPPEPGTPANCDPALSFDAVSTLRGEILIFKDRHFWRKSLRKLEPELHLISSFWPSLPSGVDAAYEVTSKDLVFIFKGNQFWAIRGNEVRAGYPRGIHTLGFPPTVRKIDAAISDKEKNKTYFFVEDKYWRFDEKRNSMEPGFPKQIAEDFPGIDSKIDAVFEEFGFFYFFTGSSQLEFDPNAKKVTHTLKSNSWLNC

[4] = target: Collagenase 3 (Homo sapiens, UniProt P45452)
[5] = target: 72 kDa type IV collagenase (Homo sapiens, UniProt P08253); assay: In vitro inhibition of matrix metalloprotease-2 (MMP-2)
Chain of 72 kDa type IV collagenase (P08253 whole entry): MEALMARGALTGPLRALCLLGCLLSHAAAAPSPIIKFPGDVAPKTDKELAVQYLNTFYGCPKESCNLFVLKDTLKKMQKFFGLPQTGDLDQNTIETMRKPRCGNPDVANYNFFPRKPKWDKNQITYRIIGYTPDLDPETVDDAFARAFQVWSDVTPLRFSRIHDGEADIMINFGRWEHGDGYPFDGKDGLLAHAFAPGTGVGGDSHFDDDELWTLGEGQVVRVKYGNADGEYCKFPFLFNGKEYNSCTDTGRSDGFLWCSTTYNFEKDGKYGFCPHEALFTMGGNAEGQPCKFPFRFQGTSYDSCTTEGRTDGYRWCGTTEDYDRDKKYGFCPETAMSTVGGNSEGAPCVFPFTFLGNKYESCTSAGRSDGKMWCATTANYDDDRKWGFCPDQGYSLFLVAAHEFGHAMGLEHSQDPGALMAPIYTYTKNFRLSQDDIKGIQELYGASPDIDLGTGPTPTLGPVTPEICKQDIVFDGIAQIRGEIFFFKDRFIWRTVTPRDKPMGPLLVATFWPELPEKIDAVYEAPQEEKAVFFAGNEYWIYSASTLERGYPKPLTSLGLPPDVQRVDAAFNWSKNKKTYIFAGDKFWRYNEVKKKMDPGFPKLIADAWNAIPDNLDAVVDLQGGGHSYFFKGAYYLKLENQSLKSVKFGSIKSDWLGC

[6] = target: Matrix metalloproteinase-9 (Homo sapiens, UniProt P14780); assay: In vitro inhibition of matrix metalloprotease-9 (MMP-9)
Chain of Matrix metalloproteinase-9 (P14780 whole entry): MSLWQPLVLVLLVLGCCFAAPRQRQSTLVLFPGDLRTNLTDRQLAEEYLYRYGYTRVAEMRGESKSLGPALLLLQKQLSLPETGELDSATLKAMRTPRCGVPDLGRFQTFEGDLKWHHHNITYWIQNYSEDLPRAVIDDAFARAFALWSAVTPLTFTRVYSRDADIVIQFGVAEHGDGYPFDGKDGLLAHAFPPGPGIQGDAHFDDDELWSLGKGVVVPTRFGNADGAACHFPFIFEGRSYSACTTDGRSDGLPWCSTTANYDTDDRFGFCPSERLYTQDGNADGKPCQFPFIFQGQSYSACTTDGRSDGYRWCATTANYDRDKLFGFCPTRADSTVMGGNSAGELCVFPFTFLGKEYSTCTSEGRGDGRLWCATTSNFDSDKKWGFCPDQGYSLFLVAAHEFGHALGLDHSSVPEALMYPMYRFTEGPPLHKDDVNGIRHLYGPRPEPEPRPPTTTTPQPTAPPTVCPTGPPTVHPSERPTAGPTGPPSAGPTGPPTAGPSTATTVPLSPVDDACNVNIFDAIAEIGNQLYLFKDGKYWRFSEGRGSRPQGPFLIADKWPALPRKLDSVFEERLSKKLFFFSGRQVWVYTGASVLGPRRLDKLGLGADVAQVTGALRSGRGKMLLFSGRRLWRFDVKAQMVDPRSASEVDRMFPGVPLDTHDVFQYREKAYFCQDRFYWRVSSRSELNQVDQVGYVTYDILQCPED

[7] = Concentration in rat plasma 24 hours after single 5 mg/kg oral cassette gavage dose; format: ADME, organism-based; design: dose 5 mg/kg, route oral; conditions: read-out: C24
[8] = Pharmacokinetic parameters in rats following a single 5 mg/kg oral cassette gavage dose; format: ADME, organism-based; design: dose 5 mg/kg, route oral; conditions: rat, in vivo, read-out: AUC 0-infinity
Outline: (§1)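 Cassette of 5–7 compounds given together as one oral gavage, 5 mg/kg per compound, methyl cellulose suspension, 3 fasted male Wistar rats (80-90 days old). Heparinized plasma taken by jugular cannula predose to 48 h. LC-MS/MS with LLOQ 10 ng/mL. Noncompartmental analysis of individual rats: Cmax/tmax as observed, t1/2 = 0.693/λz, trapezoidal AUC(0-tldc) extrapolated to infinity.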

[9] = Time to maximal concentration (tmax) in rats following a single 5 mg/kg oral cassette gavage dose; format: ADME, organism-based; design: dose 5 mg/kg, route oral; conditions: rat, in vivo; outline: as §1
[10] = Half life (t1/2) in rats following a single 5 mg/kg oral cassette gavage dose; format: ADME, organism-based; design: dose 5 mg/kg, route oral; conditions: rat, in vivo; outline: as §1
[11] = Cmax in rat plasma after single 5 mg/kg oral cassette gavage dose; format: ADME, organism-based; design: dose 5 mg/kg, route oral; outline: as §1
[12] = AUC in rats following a single 5 mg/kg oral cassette gavage dose; format: ADME, organism-based; design: dose 5 mg/kg, route oral; conditions: rat, plasma, read-out: AUC 0-tldc; outline: as §1

| SMILES | IC50 [1] [nM] | IC50 [2] [nM] | IC50 [3] [nM] | IC50 [4] [nM] | IC50 [5] [nM] | IC50 [6] [nM] | concentration at 24 h [7] [ng/mL] | AUC [8] [µg·h/mL] | Tmax [9] [h] | half-life [10] [h] | Cmax [11] [ng/mL] | AUC [12] [µg·h/mL] |
| --- | --- | --- | --- | --- | --- | --- | --- | --- | --- | --- | --- | --- |
| O=C(NCCCC[C@H](NS(=O)(=O)c1ccc(-c2ccc(Br)cc2)cc1)C(=O)O)OCc1ccccc1 | 15000 | 40000 | 28 | 13 | 31 | 10000 |  |  |  |  |  |  |
| O=C(O)C(CCSCc1ccccc1)NS(=O)(=O)c1ccc(-c2ccc(Br)cc2)cc1 (stereo not given) | 36000 | 56000 | 22 | 36 | 7 | 10000 | 1530 | 132 | 1.33 | 12.5 | 11600 | 119 |
| CC(C)[C@H](NS(=O)(=O)c1ccc(-c2ccc(Cl)cc2)cc1)C(=O)O | 7500 | 6500 | 9 | 48 | 11 | 16000 | 4020 | 427 | 0.5 | 34.1 | 8860 | 170 |
| O=C(CCc1ccccc1)NCCC[C@H](NS(=O)(=O)c1ccc(-c2ccc(Br)cc2)cc1)C(=O)O | 6800 | 41000 | 21 | 7 | 8 | 7700 |  |  |  |  |  |  |
| CC(C)[C@H](NS(=O)(=O)c1ccc(-c2ccc(F)cc2)cc1)C(=O)O | 4800 | 4200 | 10 | 43 | 39 | 64000 | 11300 | 1020 | 2.75 | 45.5 | 18700 | 670 |
| CC(C)[C@H](NS(=O)(=O)c1ccc(-c2ccc(C#N)cc2)cc1)C(=O)NO | 16000 | 29000 | 135 |  |  | 100000 |  |  |  |  |  |  |
| CC(C)[C@H](NS(=O)(=O)c1ccc(-c2ccc(N)cc2)cc1)C(=O)O | 31000 |  | 36 | 105 |  | 20000 |  |  |  |  |  |  |
| CC(C)[C@@H](NS(=O)(=O)c1ccc(-c2ccc(Br)cc2)cc1)C(=O)O | 11000 |  |  |  |  | 1500 | 16300 | 1380 | 4.5 | 41.7 | 25600 | 924 |
| O=C(CCc1ccccc1)NCCCC[C@H](NS(=O)(=O)c1ccc(-c2ccc(Br)cc2)cc1)C(=O)O | 8600 | 15000 | 10 |  |  | 4800 |  |  |  |  |  |  |
| Cc1ccc(-c2ccc(S(=O)(=O)N[C@H](C(=O)O)C(C)C)cc2)cc1 | 4500 | 2200 | 3 | 11 | 2 | 3900 | < 10 | 2.37 | 0.5 | 0.403 | 3070 | 2.25 |
| CC(C)[C@H](NS(=O)(=O)c1ccc(-c2ccccc2)cc1)C(=O)O | 71000 | 5400 | 38 | 62 | 40 | 26000 | 39 | 3.6 | 0.5 | 3.35 | 5180 | 12.1 |
| CC(C)[C@H](NS(=O)(=O)c1ccc(-c2ccc(Br)cc2)cc1)C(=O)O | 7200 |  |  |  |  | 7900 | 22700 | 2820 | 2 | 43.6 | 42400 | 1400 |
| CC(C)[C@H](NS(=O)(=O)c1ccc(-c2cccc(Br)c2)cc1)C(=O)O |  |  | 290 | 710 | 535 |  |  |  |  |  |  |  |
| C[C@H](NS(=O)(=O)c1ccc(-c2ccc(Br)cc2)cc1)C(=O)O | 11000 |  | 12 | 10 | 12 | 9500 | 12900 | 818 | 10.5 | 25.1 | 17200 | 584 |
| O=C(O)[C@H](Cc1ccccc1)NS(=O)(=O)c1ccc(-c2ccc(Br)cc2)cc1 | 100000 |  | 20 | 21 | 19 | 27000 | 6280 | 465 | 2.67 | 29.7 | 10300 | 310 |
| CC(C)[C@@H](NS(=O)(=O)c1ccc(Oc2ccccc2)cc1)C(=O)NO | 180 |  | 4 | 2 | 1 | 3 |  | 3.17 | 0.33 | 7.78 | 310 | 2.17 |
| CC(C)[C@@H](NS(=O)(=O)c1ccc(-c2ccc(C#N)cc2)cc1)C(=O)NO | 240 | 170 | 5 |  |  | 27 |  | 0.33 | 1 | 0.79 | 180 | 0.23 |
| CC(C)[C@H](NS(=O)(=O)c1ccc(-c2ccc(Br)cc2)cc1)C(=O)NO | 78000 | 24000 | 810 | 650 | 450 | 84000 |  |  |  |  |  |  |
| CC(C)C[C@H](NS(=O)(=O)c1ccc(-c2ccc(Br)cc2)cc1)C(=O)O | 3100 | 7000 | 7 | 5 | 9 | 4900 | 12400 | 1210 | 2.33 | 41.8 | 30700 | 578 |
| COc1ccc(-c2ccc(S(=O)(=O)N[C@H](C(=O)O)C(C)C)cc2)cc1 | 7200 | 1500 |  | 6 | 3 | 2200 | < 10 | 2.98 | 0.5 | 0.357 | 4260 | 2.79 |
| CC(C)[C@H](NS(=O)(=O)c1ccc(-c2ccc([N+](=O)[O-])cc2)cc1)C(=O)O | 5600 | 12000 | 15 | 102 |  | 38000 | 8360 | 586 | 0.667 | 19.5 | 23400 | 402 |
| O=C(O)CNS(=O)(=O)c1ccc(-c2ccc(Br)cc2)cc1 | 77000 | 50000 | 10 | 26 | 4 | 6700 | 5670 | 316 | 8 | 15.6 | 9960 | 276 |
| CC(C)[C@H](NS(=O)(=O)c1ccc(-c2ccc(C=O)cc2)cc1)C(=O)O | 4500 | 3200 | 8 | 16 | 12 | 17000 |  |  |  |  |  |  |
| O=C(O)C(CCS(=O)(=O)Cc1ccccc1)NS(=O)(=O)c1ccc(-c2ccc(Br)cc2)cc1 (stereo not given) | 15000 | 27000 | 7 | 12 | 2 | 2300 |  | 2.73 | 1.67 | 3.88 | 451 | 2.48 |
| CC(C)[C@H](NS(=O)(=O)c1ccc(-c2ccc(C(F)(F)F)cc2)cc1)C(=O)O | 7900 | 4200 | 9 | 23 |  | 20000 | 11700 | 1110 | 2.25 | 37.9 | 18600 | 685 |
| CC(C)[C@H](NS(=O)(=O)c1ccc(-c2cccc(F)c2)cc1)C(=O)O | 22000 | 8600 | 17 | 150 | 49 | 65000 |  |  |  |  |  |  |
